Laboratory results taken from ChEMBL document CHEMBL4477209, “Indole-2-carboxamide-based MmpL3 Inhibitors Show Exceptional Antitubercular Activity in an Animal Model of Tuberculosis Infection” (J Med Chem, 2016).
In brackets after ≈: the same amount, converted by molar mass. Activity calls are given as the source filed them. The rule behind the calls is not given here.

Tests used:
[1] = target: T1, Aryl hydrocarbon receptor (Homo sapiens, UniProt P35869); experiment: Transactivation of AhR (unknown origin) assessed as upregulation of CYP1A2 at 0.1 to 1 microg/ml; assay type: ADME
T1 sequence (P35869 whole entry): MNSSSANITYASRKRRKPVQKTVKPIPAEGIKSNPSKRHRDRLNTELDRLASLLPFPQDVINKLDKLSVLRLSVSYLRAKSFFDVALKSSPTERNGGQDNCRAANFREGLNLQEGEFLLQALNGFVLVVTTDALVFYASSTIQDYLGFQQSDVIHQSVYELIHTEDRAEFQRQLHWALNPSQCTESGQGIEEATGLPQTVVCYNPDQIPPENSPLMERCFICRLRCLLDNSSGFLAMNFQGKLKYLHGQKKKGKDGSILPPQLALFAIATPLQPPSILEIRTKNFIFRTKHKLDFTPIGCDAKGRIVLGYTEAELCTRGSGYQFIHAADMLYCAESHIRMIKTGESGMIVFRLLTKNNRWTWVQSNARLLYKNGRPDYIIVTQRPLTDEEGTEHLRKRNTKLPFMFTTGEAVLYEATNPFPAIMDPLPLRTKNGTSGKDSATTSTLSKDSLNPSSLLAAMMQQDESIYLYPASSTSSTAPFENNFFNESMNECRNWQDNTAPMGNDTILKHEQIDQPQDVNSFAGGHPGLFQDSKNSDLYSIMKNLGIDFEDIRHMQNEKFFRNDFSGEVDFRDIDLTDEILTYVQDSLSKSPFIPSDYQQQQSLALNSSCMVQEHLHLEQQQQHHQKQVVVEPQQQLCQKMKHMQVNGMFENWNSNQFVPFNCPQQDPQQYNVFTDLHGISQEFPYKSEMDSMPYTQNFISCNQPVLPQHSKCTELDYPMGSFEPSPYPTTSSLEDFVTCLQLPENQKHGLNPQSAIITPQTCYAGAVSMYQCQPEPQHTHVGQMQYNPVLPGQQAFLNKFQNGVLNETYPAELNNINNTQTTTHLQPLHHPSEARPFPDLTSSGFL
Summary of the method: (§1)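 Nuclear receptor reporter-gene induction assay, with reporters coupled to PXR, CAR or AhR. Compound was tested at 0.1–1, 3 and 8 μg/mL. Positive controls were rifampin for PXR, CITCO for CAR and 3-methylcholanthrene for AhR.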

[2] = AUClast in BALB/c mouse plasma at 100 mg/kg administered via oral gavage after 0.25 to 24 hrs by LC-MS analysis; assay type: ADME, organism-based; set-up: dose 100 mg/kg, time 0.25-24 hr, route oral
Summary of the method: (§2)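 Female BALB/c mice (20 g), single oral gavage dose of 100 mg/kg. Cardiac blood and lungs taken at 0, 0.25, 0.5, 1, 2, 4, 8 and 24 h (n = 3 per time point). Plasma separated by centrifugation; lungs bead-beaten in water and supernatant recovered. Drug quantified by LC-MS/MS against an indole-2-carboxamide internal standard. Parameters derived by noncompartmental analysis.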

[3] = system: Mycobacterium tuberculosis; experiment: Antimycobacterial activity against Mycobacterium tuberculosis H37Rv grown on serum isolated from 100 mg/kg, po treated BALB/c mouse for 30 to 120 mins assessed as reduction in bacterial growth followed by bacterial addition incubated for 7 days by alamar blue reagent based serum inhibition titration assay; assay type: functional, organism-based
Summary of the method: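 Six-week-old female BALB/c mice (20 g) given one oral dose as suspension in 0.5% CMC in water; isoniazid 10 mg/kg as positive control, vehicle as negative. Serum collected at 30, 60 and 120 min, pooled from three mice per time point, 2-fold serially diluted. 10^4 CFU H37Rv added per well, 7 days at 37 °C. alamarBlue added for 16−18 h, fluorescence read at Ex544/Em590 and plotted against serum titration.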

[4] = target: T2, Nuclear receptor subfamily 1 group I member 2 (Homo sapiens, UniProt O75469); experiment: Transactivation of PXR (unknown origin) assessed as upregulation of CYP3A4 at 3 to 8 microg/ml; assay type: ADME; summary of the method: as §1
T2 sequence (O75469 whole entry): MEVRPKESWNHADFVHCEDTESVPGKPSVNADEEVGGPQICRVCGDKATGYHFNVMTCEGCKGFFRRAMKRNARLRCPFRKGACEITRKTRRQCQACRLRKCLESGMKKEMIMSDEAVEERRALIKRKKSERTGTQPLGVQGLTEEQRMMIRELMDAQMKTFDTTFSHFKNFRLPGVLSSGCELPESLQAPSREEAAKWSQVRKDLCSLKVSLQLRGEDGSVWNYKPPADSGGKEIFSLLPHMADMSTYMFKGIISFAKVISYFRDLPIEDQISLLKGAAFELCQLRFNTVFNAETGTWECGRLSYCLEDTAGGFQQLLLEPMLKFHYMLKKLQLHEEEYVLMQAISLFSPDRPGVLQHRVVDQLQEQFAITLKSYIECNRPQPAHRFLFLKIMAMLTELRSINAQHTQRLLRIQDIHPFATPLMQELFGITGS

[5] = Tmax in BALB/c mouse lung at 100 mg/kg administered via oral gavage after 0.25 to 24 hrs by LC-MS analysis; assay type: ADME, organism-based
Summary of the method: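 Female BALB/c mice (20 g) got a single 100 mg/kg oral gavage dose. Three animals were sacrificed per time point at 0, 0.25, 0.5, 1, 2, 4, 8 and 24 h. Cardiac blood was spun at 12 000g, 4 °C for plasma. Lungs were bead-beaten in water and the supernatant taken. Both matrices were quantified by LC-MS/MS with an indole-2-carboxamide internal standard. Parameters came from noncompartmental analysis.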

[6] = Cmax in BALB/c mouse plasma at 100 mg/kg administered via oral gavage after 0.25 to 24 hrs by LC-MS analysis; assay type: ADME, organism-based; set-up: dose 100 mg/kg, route oral; summary of the method: as §2
[7] = system: Mycobacterium tuberculosis; experiment: Antimycobacterial activity against Mycobacterium tuberculosis H37Rv infected in BALB/c mouse model assessed as reduction in CFU counts in lung at 100 mg/kg administered daily via oral gavage for 5 days per week measured after 28 days post dosage relative to control; assay type: functional
Summary of the method: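 Female BALB/c mice, 4-6 weeks old, aerosol-infected with H37Rv (about 10^3 CFU); five mice taken on day 1 for lung implantation CFU. From day 1, 12.5, 25, 50 or 100 mg/kg in 0.5% carboxymethylcellulose by daily oral gavage, 5 days/week. Ethambutol 100 mg/kg as positive control, untreated infected mice as negative, 5 mice per group. Lung homogenates plated on 7H11 selective agar on days 14 and 28.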

[8] = Mutagenicity in Salmonella typhimurium TA98; assay type: toxicity; details: salmonella enterica subsp. enterica serovar typhimurium
[9] = system: Mycobacterium tuberculosis H37Rv; experiment: Inhibition of MmpL3 in clinical isolates of drug sensitive Mycobacterium tuberculosis H37Rv after 7 to 14 days by alamar blue assay
[10] = AUMClast in BALB/c mouse lung at 100 mg/kg administered via oral gavage after 0.25 to 24 hrs by LC-MS analysis; assay type: ADME, organism-based; details: in vivo; summary of the method: as §2

With `C[C@@H]1[C@H]2C[C@@H](C[C@H]1NC(=O)c1cc3c(F)cc(F)cc3[nH]1)C2(C)C` the Activity [1] was “Not Active”, the AUC(0-t) [2] was 18900 ng·h/mL and the Activity [3] was “Active”. For the same compound, the Activity [4] was “Active”, the Tmax [5] was 4 h and the Cmax [6] was 1710 ng/mL. For the same compound, the Activity [7] was 2.12 log10CFU, the Activity [8] was “Non-Toxic” and the MIC90 [9] was 0.012 µM (≈ 3.99 ng/mL). It also gave an AUMClast [10] of 433 hr2.ug/g.
